ChEMBL document CHEMBL1131435, “Biphenylsulfonamide endothelin antagonists: structure-activity relationships of a series of mono- and disubstituted analogues and pharmacology of the orally active endothelin antagonist 2'-amino-N- (3,4-dimethyl-5-isoxazolyl)-4'-(2-methylpropyl)[1, 1'-biphenyl]-2-sulfonamide (BMS-187308)” (J Med Chem, 1998)

The compounds below were run against Endothelin-1 receptor (Rattus norvegicus) (assay: Ability to inhibit Endothelin A receptor induced contractions in rabbit carotid artery rings (ETA) was determined in an in vitro functional assay.).

Ki	SMILES
0.82 µM	Cc1noc(NS(=O)(=O)c2ccccc2-c2ccccn2)c1C
8.8 µM	Cc1noc(NS(=O)(=O)c2ccccc2-c2ncccn2)c1C

Each compound was assayed against T1, Endothelin-1 receptor (Rattus norvegicus, UniProt P26684) (assay: Ability to inhibit binding of [125I]ET1 to membranes prepared from A10 rat thoracic aorta smooth muscle (Endothelin A receptor) was determined by radioligand binding assay).
T1 sequence (P26684 whole entry): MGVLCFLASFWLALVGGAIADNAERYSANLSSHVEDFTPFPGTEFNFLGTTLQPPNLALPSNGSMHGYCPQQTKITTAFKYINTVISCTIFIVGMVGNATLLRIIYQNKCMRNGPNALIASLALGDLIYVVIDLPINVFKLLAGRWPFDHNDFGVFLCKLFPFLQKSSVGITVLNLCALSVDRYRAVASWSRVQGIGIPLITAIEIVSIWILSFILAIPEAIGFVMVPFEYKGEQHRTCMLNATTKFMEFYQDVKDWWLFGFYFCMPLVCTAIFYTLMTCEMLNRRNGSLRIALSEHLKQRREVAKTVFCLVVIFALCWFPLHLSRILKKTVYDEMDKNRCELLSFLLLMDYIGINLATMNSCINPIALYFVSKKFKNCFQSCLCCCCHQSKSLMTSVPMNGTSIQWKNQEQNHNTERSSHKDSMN
Type: tissue-based
Summary of the method: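 Competition binding of [125I]ET-1 to membranes prepared from A10 rat thoracic aorta smooth muscle cells (ET_A). Data were fitted iteratively to a one- or two-site binding model, and Ki was calculated from the IC50. Values are reported as Ki ± SE.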

Ki	SMILES
8 µM	Cc1noc(NS(=O)(=O)c2ccccc2Br)c1C

Each compound was assayed against Endothelin receptor type B (Rattus norvegicus) (UniProt P21451) (assay: Inhibition of [125I]ET-1 binding to rat cerebellum membranes (Endothelin B receptor) was determined in a radioligand binding assay.).
Sequence of Endothelin receptor type B (Rattus norvegicus) (P21451 whole entry, looked up): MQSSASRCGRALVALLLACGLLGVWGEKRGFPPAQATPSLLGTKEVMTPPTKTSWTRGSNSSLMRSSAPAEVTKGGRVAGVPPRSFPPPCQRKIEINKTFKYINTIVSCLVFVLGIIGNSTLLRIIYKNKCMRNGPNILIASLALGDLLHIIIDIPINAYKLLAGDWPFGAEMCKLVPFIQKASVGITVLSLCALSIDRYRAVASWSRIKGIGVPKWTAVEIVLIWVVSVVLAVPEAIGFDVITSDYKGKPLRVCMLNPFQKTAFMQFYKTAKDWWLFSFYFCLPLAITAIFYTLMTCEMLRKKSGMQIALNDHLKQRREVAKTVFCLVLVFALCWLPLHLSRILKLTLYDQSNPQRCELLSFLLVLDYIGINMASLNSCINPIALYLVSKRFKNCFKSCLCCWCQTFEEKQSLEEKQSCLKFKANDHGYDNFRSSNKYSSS

Ki	SMILES
> 200 µM	Cc1noc(NS(=O)(=O)c2ccccc2-c2cccnc2)c1C
66 µM	Cc1noc(NS(=O)(=O)c2ccccc2-c2cc3ccccc3[nH]2)c1C
> 200 µM	Cc1noc(NS(=O)(=O)c2ccccc2-c2ccsc2)c1C
> 200 µM	Cc1noc(NS(=O)(=O)c2ccccc2-c2c[nH]c3ccccc23)c1C
> 200 µM	Cc1noc(NS(=O)(=O)c2ccccc2-c2ncccn2)c1C
> 200 µM	Cc1noc(NS(=O)(=O)c2ccccc2-c2cccs2)c1C
